In ChEMBL document CHEMBL4028906, “Allosteric Inhibitors of SHP2 with Therapeutic Potential for Cancer Treatment” (J Med Chem, 2017):
Activity calls are given as the source filed them. The rule behind the calls is not given here.

What was measured:
[1] = Allosteric inhibition of SHP2 E76A mutant (unknown origin) expressed in Escherichia coli BL21(DE3) using DIFMUP as substrate preincubated for 20 mins followed by substrate addition measured after 20 mins by phosphatase assay; parameters: species or system Homo sapiens
How it was run: (§1)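 His-tagged SHP2 constructs expressed in E. coli BL21(DE3) (0.5 mM IPTG, 5 h, 30 °C) and Ni-column purified. 1.5 nM enzyme preincubated 20 min at room temperature with compound in 0.1 M sodium acetate pH 5.0. DIFMUP then added, 20 min further, fluorescence at 358/455 nm. Eight 3-fold dilutions, duplicate wells, IC50 from at least three independent experiments.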

[2] = target: Tyrosine-protein phosphatase non-receptor type 11 (Homo sapiens, UniProt Q06124); assay: Allosteric inhibition of SHP2 PTP domain (unknown origin) expressed in Escherichia coli BL21(DE3) using DIFMUP as substrate preincubated for 20 mins followed by substrate addition measured after 20 mins by phosphatase assay; how it was run: as §1
[3] = target: T1, Tyrosine-protein phosphatase non-receptor type 11 (Homo sapiens) (UniProt Q06124); assay: Allosteric inhibition of SHP2 in human NCI-H661 cells assessed as downregulation of phosphorylated AKT levels at 20 uM after 2 hrs by Western blot analysis; type: cell-based
T1 sequence (whole entry): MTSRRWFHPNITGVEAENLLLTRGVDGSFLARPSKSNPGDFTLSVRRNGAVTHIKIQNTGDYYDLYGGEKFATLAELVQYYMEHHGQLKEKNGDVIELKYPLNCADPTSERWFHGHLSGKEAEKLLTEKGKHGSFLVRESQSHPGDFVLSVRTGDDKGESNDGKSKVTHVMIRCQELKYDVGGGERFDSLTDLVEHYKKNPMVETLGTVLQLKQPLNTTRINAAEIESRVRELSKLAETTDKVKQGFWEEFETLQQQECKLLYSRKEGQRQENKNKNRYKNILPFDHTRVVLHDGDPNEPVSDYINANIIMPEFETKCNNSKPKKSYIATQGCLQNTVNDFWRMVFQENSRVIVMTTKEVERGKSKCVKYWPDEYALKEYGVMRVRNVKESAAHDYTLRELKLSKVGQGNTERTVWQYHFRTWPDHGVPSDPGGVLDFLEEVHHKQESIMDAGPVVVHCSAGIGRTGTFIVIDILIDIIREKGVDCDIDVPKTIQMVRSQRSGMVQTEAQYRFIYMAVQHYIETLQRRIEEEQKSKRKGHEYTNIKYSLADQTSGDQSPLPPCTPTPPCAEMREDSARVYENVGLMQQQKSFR
How it was run: (§2)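 NCI-H661 cells in 6-well plates exposed to inhibitor 2 h at 37 °C. RIPA lysates separated by SDS-PAGE, transferred to PVDF, milk-blocked, probed overnight at 4 °C for pERK1/2, ERK1/2, pAKT and AKT. Repeated at least three times.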

[4] = target: T1, Tyrosine-protein phosphatase non-receptor type 11 (Homo sapiens); assay: Allosteric inhibition of SHP2 in human NCI-H661 cells assessed as downregulation of phosphorylated ERK1/2 levels at 20 uM after 2 hrs by Western blot analysis; type: cell-based; how it was run: as §2
[5] = target: T1, Tyrosine-protein phosphatase non-receptor type 11 (Homo sapiens); assay: Allosteric inhibition of SHP2 in human SF268 cells stably expressing Yap-Luc reporter assessed as reduction in YAP transcriptional activity at 3 to 12 uM after 12 hrs by Yap-luciferase reporter gene assay; type: cell-based
How it was run: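 SF268 cells stably carrying a Yap-Luc reporter, in RPMI-1640 on 96-well plates, given inhibitor at 3, 6 and 12 μM on day 1. After 12 h, lysates read for Renilla luciferase, normalized to CellTiter-Glo signal; mean±s.d., n=3.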

Structure (SMILES) | IC50 [1] | further results
c1ccc2cc(-c3csc(NCC4CCCNC4)n3)ccc2c1 (stereo unspecified) | 1.49 µM | 
NCC1CCCN(c2nc(-c3ccc4ccccc4c3)cs2)C1 (stereo unspecified) | 52.8 µM | 
CC1(N)CCN(c2nc(-c3cccc(-c4ccccc4)c3)cs2)CC1 | 3.62 µM | 
CC1(N)CCN(c2nc(-c3ccc4cc(F)ccc4c3)cs2)CC1 | 1.27 µM | 
CC1(C)CC(Nc2nc(-c3ccc(-c4ccccc4)cc3)cs2)CC(C)(C)N1 | 5.32 µM | 
COc1ccc2cc(-c3csc(N4CCC(C)(N)CC4)n3)ccc2c1 | 2.46 µM | 
COC(=O)c1ccc2cc(-c3csc(N4CCC(C)(N)CC4)n3)ccc2c1 | 1.08 µM | 
CC1(C)CC(Nc2nc(-c3ccc4ccccc4c3)cs2)CC(C)(C)N1 | 2.55 µM | 
CC1CN(c2nc(-c3ccc4ccccc4c3)cs2)CC(C)N1 (stereo unspecified) | 12.3 µM | 
CC1(N)CCN(c2nc(-c3cccc(-c4ccc(C#N)cc4)c3)cs2)CC1 | 1.76 µM | 
CC1(N)CCN(c2nc(-c3ccc4ccccc4c3)cs2)CC1 | 1.48 µM | 
CC1(N)CCN(c2nc(-c3ccc4cc(Cl)ccc4c3)cs2)CC1 | 2.68 µM | 
CC1(N)CCN(c2nc(-c3cnc4ccccc4c3)cs2)CC1 | 52.3 µM | 
c1ccc2cc(-c3csc(NC4CCNC4)n3)ccc2c1 (stereo unspecified) | 1.65 µM | 
CC1(N)CCN(c2nc(-c3ccc(-c4ccc(F)cc4)cc3)cs2)CC1 | 14.2 µM | 
CC1(N)CCN(c2nc(-c3ccc4cc(C#N)ccc4c3)cs2)CC1 | 1.37 µM | 
c1ccc2cc(-c3csc(NC4CCNCC4)n3)ccc2c1 | 0.73 µM | 
CC1(N)CCN(c2cnc(-c3cccc(Cl)c3Cl)c(N)n2)CC1 | 0.12 µM | 
CC1(N)CCN(c2nc(-c3cccc4c3oc3ccccc34)cs2)CC1 | 46.5 µM | 
CC1(N)CCN(c2nc(-c3ccc4cc(CO)ccc4c3)cs2)CC1 | > 100 µM | 
CC1(C)CC(Nc2nc(-c3ccccc3)cs2)CC(C)(C)N1 | 19.1 µM | IC50 [2]: > 100 µM
CC1(C)CC(Nc2nc(-c3cccc(-c4ccccc4)c3)cs2)CC(C)(C)N1 | 3.27 µM | 
COC(=O)c1ccc(-c2cccc(-c3csc(N4CCC(C)(N)CC4)n3)c2)cc1 | 3.28 µM | 
CC1(N)CCN(c2nc(-c3ccc(-c4ccc(O)cc4)cc3)cs2)CC1 | 20.3 µM | 
CC1(N)CCN(c2nc(-c3cc4ccccc4s3)cs2)CC1 | > 100 µM | inhibition [3]: inactive; inhibition [4]: inactive; inhibition [5]: inactive
CN1CCC(Nc2nc(-c3ccc4ccccc4c3)cs2)CC1 | 2.81 µM | 
CC1(N)CCN(c2nc(-c3ccc4cc(C(=O)O)ccc4c3)cs2)CC1 | 51.7 µM | 
